Experimental data from ChEMBL document CHEMBL4261538, “Synthesis and molecular docking studies of xanthone attached amino acids as potential antimicrobial and anti-inflammatory agents” (Medchemcomm, 2017).
Values after ≈ are worked out from the molar mass of the structure shown.

Legend:
Bacillus subtilis [1] = assay: Antibacterial activity against Bacillus subtilis at 75 ug/ml incubated for 24 hrs by agar well diffusion method; format: functional; conditions: read-out: DIZ
How it was run: (§1)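 Bacteria grown in nutrient broth at 37 °C for 24 h, then subcultured at room temperature. Compounds dissolved in DMSO at 5 mg mL⁻¹ and 5–20 µL added to 6 mm wells, giving 25, 50, 75, 100 µg per well. Gentamicin was the positive control and DMSO the negative control. Plates held at 37 °C for 24 h, then inhibition zone diameter (mm) measured. Values are means of three determinations.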

Fusarium oxysporum [2] = assay: Antifungal activity against Fusarium oxysporum at 50 ug/ml incubated for 48 hrs by agar well diffusion method; format: functional; conditions: read-out: DIZ
How it was run: (§2)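 Compounds dissolved in DMSO at 5 mg mL⁻¹ and 5–20 µL added to 6 mm wells, giving 25, 50, 75, 100 µg per well. Bavistin was the positive control and DMSO the negative control. Plates incubated at 28 °C for 48 h, then inhibition zone diameter (mm) measured. Values are means of three determinations.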

Fusarium oxysporum [3] = assay: Antifungal activity against Fusarium oxysporum incubated for 48 to 72 hrs by microdilution method; format: functional
How it was run: (§3)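 Sabouraud agar plates inoculated with fungal suspension at 10⁵ CFU mL⁻¹ plus serially diluted compounds and bavistin reference, both in DMSO. Incubated at 25 °C for 48–72 h. MIC is the lowest concentration completely inhibiting growth. Values are means of three determinations.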

Aspergillus niger [4] = assay: Antifungal activity against Aspergillus niger at 100 ug/ml incubated for 48 hrs by agar well diffusion method; format: functional; conditions: read-out: DIZ; how it was run: as §2
Klebsiella pneumoniae [5] = assay: Antibacterial activity against Klebsiella pneumoniae at 25 ug/ml incubated for 24 hrs by agar well diffusion method; format: functional; conditions: read-out: DIZ; how it was run: as §1
Staphylococcus aureus [6] = assay: Antibacterial activity against Staphylococcus aureus incubated for 24 hrs by microdilution method; format: functional
Candida albicans [7] = assay: Antifungal activity against Candida albicans at 100 ug/ml incubated for 48 hrs by agar well diffusion method; format: functional; conditions: read-out: DIZ; how it was run: as §2
Klebsiella pneumoniae [8] = assay: Antibacterial activity against Klebsiella pneumoniae at 75 ug/ml incubated for 24 hrs by agar well diffusion method; format: functional; conditions: read-out: DIZ; how it was run: as §1
Fusarium oxysporum [9] = assay: Antifungal activity against Fusarium oxysporum at 75 ug/ml incubated for 48 hrs by agar well diffusion method; format: functional; conditions: read-out: DIZ; how it was run: as §2
Klebsiella pneumoniae [10] = assay: Antibacterial activity against Klebsiella pneumoniae at 100 ug/ml incubated for 24 hrs by agar well diffusion method; format: functional; conditions: read-out: DIZ; how it was run: as §1
Staphylococcus aureus [11] = assay: Antibacterial activity against Staphylococcus aureus at 75 ug/ml incubated for 24 hrs by agar well diffusion method; format: functional; conditions: read-out: DIZ; how it was run: as §1
Escherichia coli [12] = assay: Antibacterial activity against Escherichia coli at 50 ug/ml incubated for 24 hrs by agar well diffusion method; format: functional; conditions: read-out: DIZ; how it was run: as §1
Staphylococcus aureus [13] = assay: Antibacterial activity against Staphylococcus aureus at 50 ug/ml incubated for 24 hrs by agar well diffusion method; format: functional; conditions: read-out: DIZ; how it was run: as §1
Escherichia coli [14] = assay: Antibacterial activity against Escherichia coli at 25 ug/ml incubated for 24 hrs by agar well diffusion method; format: functional; conditions: read-out: DIZ; how it was run: as §1
Bacillus subtilis [15] = assay: Antibacterial activity against Bacillus subtilis at 25 ug/ml incubated for 24 hrs by agar well diffusion method; format: functional; conditions: read-out: DIZ; how it was run: as §1
Erythrocyte = assay: Anti-inflammatory activity in human RBC assessed as inhibition of hypotonic solution-induced hemolysis after 10 mins by spectrophotometric method; format: functional, cell-based
How it was run: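 Human blood (heparinized) washed with 0.9% saline, packed cells made into a 40% v/v stock in isotonic phosphate buffer (154 mM NaCl, 10 mM sodium phosphate, pH 7.4). Stock RBC mixed with hypotonic buffer (50 mM NaCl, 10 mM phosphate, pH 7.4) plus sample at 20–100 µg mL⁻¹.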

Aspergillus niger [16] = assay: Antifungal activity against Aspergillus niger at 50 ug/ml incubated for 48 hrs by agar well diffusion method; format: functional; conditions: read-out: DIZ; how it was run: as §2
Fusarium oxysporum [17] = assay: Antifungal activity against Fusarium oxysporum at 25 ug/ml incubated for 48 hrs by agar well diffusion method; format: functional; conditions: read-out: DIZ; how it was run: as §2
Candida albicans [18] = assay: Antifungal activity against Candida albicans at 75 ug/ml incubated for 48 hrs by agar well diffusion method; format: functional; conditions: read-out: DIZ; how it was run: as §2
Escherichia coli [19] = assay: Antibacterial activity against Escherichia coli at 75 ug/ml incubated for 24 hrs by agar well diffusion method; format: functional; conditions: read-out: DIZ; how it was run: as §1
Bacillus subtilis [20] = assay: Antibacterial activity against Bacillus subtilis at 50 ug/ml incubated for 24 hrs by agar well diffusion method; format: functional; conditions: read-out: DIZ; how it was run: as §1
Escherichia coli [21] = assay: Antibacterial activity against Escherichia coli at 100 ug/ml incubated for 24 hrs by agar well diffusion method; format: functional; conditions: read-out: DIZ; how it was run: as §1
Aspergillus niger [22] = assay: Antifungal activity against Aspergillus niger at 25 ug/ml incubated for 48 hrs by agar well diffusion method; format: functional; conditions: read-out: DIZ; how it was run: as §2
Klebsiella pneumoniae [23] = assay: Antibacterial activity against Klebsiella pneumoniae incubated for 24 hrs by microdilution method; format: functional
Klebsiella pneumoniae [24] = assay: Antibacterial activity against Klebsiella pneumoniae at 50 ug/ml incubated for 24 hrs by agar well diffusion method; format: functional; conditions: read-out: DIZ; how it was run: as §1
Staphylococcus aureus [25] = assay: Antibacterial activity against Staphylococcus aureus at 100 ug/ml incubated for 24 hrs by agar well diffusion method; format: functional; conditions: read-out: DIZ; how it was run: as §1
Fusarium oxysporum [26] = assay: Antifungal activity against Fusarium oxysporum at 100 ug/ml incubated for 48 hrs by agar well diffusion method; format: functional; conditions: read-out: DIZ; how it was run: as §2
Staphylococcus aureus [27] = assay: Induction of cell membrane damage in Staphylococcus aureus assessed as cell content leakage at MIC by spectrophotometric method; format: functional, organism-based; conditions: TDE = time-dependent effect
How it was run: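 Log-phase S. aureus inoculated into 0.1% sterile peptone water, with an untreated control, and held at 37 °C for 0, 30, 60 and 120 min. 1 mL of broth centrifuged and supernatant OD read at 260 nm to measure released DNA. Run in triplicate, repeated three times.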

Candida albicans [28] = assay: Antifungal activity against Candida albicans at 50 ug/ml incubated for 48 hrs by agar well diffusion method; format: functional; conditions: read-out: DIZ; how it was run: as §2
Candida albicans [29] = assay: Antifungal activity against Candida albicans incubated for 48 to 72 hrs by microdilution method; format: functional; how it was run: as §3
Escherichia coli [30] = assay: Antibacterial activity against Escherichia coli incubated for 24 hrs by microdilution method; format: functional
Bacillus subtilis [31] = assay: Antibacterial activity against Bacillus subtilis incubated for 24 hrs by microdilution method; format: functional
Candida albicans [32] = assay: Antifungal activity against Candida albicans at 25 ug/ml incubated for 48 hrs by agar well diffusion method; format: functional; conditions: read-out: DIZ; how it was run: as §2
Staphylococcus aureus [33] = assay: Antibacterial activity against Staphylococcus aureus at 25 ug/ml incubated for 24 hrs by agar well diffusion method; format: functional; conditions: read-out: DIZ; how it was run: as §1
Bacillus subtilis [34] = assay: Antibacterial activity against Bacillus subtilis at 100 ug/ml incubated for 24 hrs by agar well diffusion method; format: functional; conditions: read-out: DIZ; how it was run: as §1
Aspergillus niger [35] = assay: Antifungal activity against Aspergillus niger incubated for 48 to 72 hrs by microdilution method; format: functional; how it was run: as §3
Aspergillus niger [36] = assay: Antifungal activity against Aspergillus niger at 75 ug/ml incubated for 48 hrs by agar well diffusion method; format: functional; conditions: read-out: DIZ; how it was run: as §2

Compound `CC(C)(C)OC(=O)N1CCC[C@H]1C(=O)Oc1ccc2c(=O)c3ccccc3oc2c1` has a zone of inhibition at 75 µg/mL (Bacillus subtilis [1]) of 31 mm, a zone of inhibition at 50 µg/mL (Fusarium oxysporum [2]) of 24 mm and an MIC (Fusarium oxysporum [3]) of 25 µg/mL (≈ 61.1 µM). The zone of inhibition at 100 µg/mL (Aspergillus niger [4]) was 33 mm, the zone of inhibition at 25 µg/mL (Klebsiella pneumoniae [5]) was 13 mm and the MIC (Staphylococcus aureus [6]) was 27 µg/mL (≈ 65.9 µM). The zone of inhibition at 100 µg/mL (Candida albicans [7]) was 34 mm, the zone of inhibition at 75 µg/mL (Klebsiella pneumoniae [8]) was 27 mm and the zone of inhibition at 75 µg/mL (Fusarium oxysporum [9]) was 29 mm. The zone of inhibition at 100 µg/mL (Klebsiella pneumoniae [10]) was 32 mm, the zone of inhibition at 75 µg/mL (Staphylococcus aureus [11]) was 29 mm and the zone of inhibition at 50 µg/mL (Escherichia coli [12]) was 26 mm. It also gave a zone of inhibition at 50 µg/mL (Staphylococcus aureus [13]) of 24 mm, a zone of inhibition at 25 µg/mL (Escherichia coli [14]) of 17 mm and a zone of inhibition at 25 µg/mL (Bacillus subtilis [15]) of 15 mm. It also gave an IC50 (Erythrocyte) of 34 µg/mL (≈ 83 µM), a zone of inhibition at 50 µg/mL (Aspergillus niger [16]) of 24 mm and a zone of inhibition at 25 µg/mL (Fusarium oxysporum [17]) of 20 mm. The zone of inhibition at 75 µg/mL (Candida albicans [18]) was 27 mm, the zone of inhibition at 75 µg/mL (Escherichia coli [19]) was 31 mm and the zone of inhibition at 50 µg/mL (Bacillus subtilis [20]) was 24 mm. It also gave a zone of inhibition at 100 µg/mL (Escherichia coli [21]) of 36 mm, a zone of inhibition at 25 µg/mL (Aspergillus niger [22]) of 17 mm and an MIC (Klebsiella pneumoniae [23]) of 24 µg/mL (≈ 58.6 µM). For the same compound, the zone of inhibition at 50 µg/mL (Klebsiella pneumoniae [24]) was 21 mm, the zone of inhibition at 100 µg/mL (Staphylococcus aureus [25]) was 33 mm and the zone of inhibition at 100 µg/mL (Fusarium oxysporum [26]) was 35 mm. The Activity (Staphylococcus aureus [27]) was “Tde”, the zone of inhibition at 50 µg/mL (Candida albicans [28]) was 22 mm and the MIC (Candida albicans [29]) was 24 µg/mL (≈ 58.6 µM). The MIC (Escherichia coli [30]) was 25 µg/mL (≈ 61.1 µM), the MIC (Bacillus subtilis [31]) was 26 µg/mL (≈ 63.5 µM) and the zone of inhibition at 25 µg/mL (Candida albicans [32]) was 16 mm. It also gave a zone of inhibition at 25 µg/mL (Staphylococcus aureus [33]) of 17 mm, a zone of inhibition at 100 µg/mL (Bacillus subtilis [34]) of 35 mm and an MIC (Aspergillus niger [35]) of 29 µg/mL (≈ 70.8 µM). The zone of inhibition at 75 µg/mL (Aspergillus niger [36]) was 30 mm.
